Assay results from ChEMBL document CHEMBL3352635 (Bioorg Med Chem Lett, 2014).
Blank lines part the entries; values can stand above or below the compound they belong to.

Columns and labels:
[1] = AUC in Sprague-Dawley rat at 44.83 mg/kg, po; format: ADME, organism-based; set-up: dose 44.83 mg/kg, route oral; settings: plasma
In short: (§1)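 Plasma parent-drug concentration followed over time up to 8 h. AUC in µg*h/mL from the concentration–time profile. Cmax and Tmax taken from the profile.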

[2] = Metabolic stability in simulated gastric fluid assessed as compound remaining at pH 1.2 after 10 mins by HPLC analysis; format: ADME; settings: read-out: Stability
In short: (§2)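 Compounds incubated at 37 °C in simulated gastric fluid (pH 1.2), simulated intestinal fluid (pH 6.8) or 100% human plasma for up to 180 min. […] Half-life estimated from the decay.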

[3] = Metabolic stability in simulated gastric fluid assessed as compound remaining at pH 1.2 after 120 mins by HPLC analysis; format: ADME; settings: read-out: Stability; in short: as §2
[4] = Metabolic stability in simulated gastric fluid assessed as compound remaining at pH 1.2 after 15 mins by HPLC analysis; format: ADME; settings: read-out: Stability; in short: as §2
[5] = Half life in simulated gastric fluid at pH 1.2 by HPLC analysis; format: ADME; in short: as §2
[6] = Metabolic stability in simulated gastric fluid assessed as compound remaining at pH 1.2 after 60 mins by HPLC analysis; format: ADME; settings: read-out: Stability; in short: as §2
[7] = Metabolic stability in simulated gastric fluid assessed as compound remaining at pH 1.2 measured immediately by HPLC analysis; format: ADME; settings: read-out: Stability; in short: as §2
[8] = Metabolic stability in simulated gastric fluid assessed as compound remaining at pH 1.2 after 5 mins by HPLC analysis; format: ADME; settings: read-out: Stability; in short: as §2
[9] = Metabolic stability in simulated gastric fluid assessed as compound remaining at pH 1.2 after 30 mins by HPLC analysis; format: ADME; settings: read-out: Stability; in short: as §2
[10] = Metabolic stability in simulated gastric fluid assessed as compound remaining at pH 1.2 after 180 mins by HPLC analysis; format: ADME; settings: read-out: Stability; in short: as §2
in vivo [11] = settings: Sprague-Dawley, rat, plasma, po, 10 mg/kg
in vivo [12] = settings: Sprague-Dawley, rat, plasma, po, 10 mg/kg; remark: listed apart in the source
in vivo [13] = settings: Sprague-Dawley, rat, plasma, po, 10 mg/kg; remark: listed apart in the source
in vivo [14] = settings: Sprague-Dawley, rat, po, 10 mg/kg
in vivo [15] = settings: Sprague-Dawley, rat, po, 10 mg/kg; remark: listed apart in the source
[16] = AUC in Sprague-Dawley rat at 30 mg/kg, po; format: ADME, organism-based; set-up: dose 30 mg/kg, route oral; settings: plasma; in short: as §1
[17] = AUC in Wistar rat at 30 mg/kg, po; format: ADME, organism-based; set-up: dose 30 mg/kg, route oral; settings: plasma
In short: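 Single oral dosing in Wistar rats to compare […]. Aspirin at 30 mg/kg or the prodrug at 44.83 mg/kg (equimolar to 30 mg/kg aspirin). Plasma aspirin measured over time. AUC in µg*h/mL.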

Rattus norvegicus [18] = assay: Toxicity in rat assessed as gastric lesion and ulcer area at 200 mg/kg, po after 5 hrs; format: organism-based, Stomach; set-up: dose 200 mg/kg, route oral; settings: in vivo
Rattus norvegicus [19] = assay: Antiplatelet activity in Sprague-Dawley rat assessed as inhibition of TXB2 formation at 30 mg/kg, po od after 7 days by EIA relative to vehicle-treated control; format: functional; settings: 168 h
In short: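 Sprague–Dawley rats dosed orally once daily for 7 days with aspirin 30 mg/kg or prodrug 44.82 mg/kg (equimolar), with vehicle 1 ml/kg as control. Serum TXB2 levels estimated. Inhibition expressed as % reduction versus vehicle.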

AUC [1]: 53600 ng·h/mL
Compound: CCC(OC(=O)c1ccccc1OC(C)=O)O[N+](=O)[O-] (stereo not given)

AUC [1]: 73500 ng·h/mL
Compound: CCCC(OC(=O)c1ccccc1OC(C)=O)O[N+](=O)[O-] (stereo not given)

Second part, the compound before the results:

Compound: CCCCC(OC(=O)[C@@H](C)c1ccc2cc(OC)ccc2c1)O[N+](=O)[O-] (stereo not given in full)
remaining at 10 min [2]: 96%
remaining at 2 h [3]: 80%
remaining at 0.25 h [4]: 87%
half-life [5]: > 180 min
remaining at 1 h [6]: 87%
remaining at 0 min [7]: 100%
remaining at 5 min [8]: 98%
remaining at 0.5 h [9]: 87%
remaining at 3 h [10]: 71%

Compound: COc1ccc2cc([C@H](C)C(=O)O)ccc2c1 [NAPROXEN]
Cmax at 2 h (in vivo [11]): > 30000 ng/mL
Cmax at 8 h (in vivo [12]): < 15000 ng/mL
Cmax at 4 h (in vivo [13]): > 20000 ng/mL
Tmax (in vivo [14]): 15 min
Cmax at 0.25 h (in vivo [15]): 55000 ng/mL

Compound: CC(=O)Oc1ccccc1C(=O)O [ASPIRIN]
AUC [16]: 91100 ng·h/mL
AUC [17]: 437000 ng·h/mL
Activity (Rattus norvegicus [18]): 93 mm2
inhibition in vivo at 30 mg/kg (Rattus norvegicus [19]): 76%
